Series [1] concerns Mus musculus. The series is described as follows: Toxicity in diet-induced obesity C57BL/6 mouse model assessed as white blood count at 100 mg/kg, po daily once for 10 weeks. The format is organism-based. On the set-up: dose 100 mg/kg, route oral. The note with it: in vivo, 1680 h. A digest of the protocol: (§1)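 Male C57BL/6 mice were fed a 60%-fat diet from 9 weeks of age until about 40 g, in groups of 6-10. They were dosed by oral gavage once daily in 2% HPMC + 0.2% DOSS, with 29 at 100 mg/kg and rosiglitazone at 5 mg/kg, alongside vehicle groups on lean and high-fat diet. Fed glucose was read at weeks 2, 4, 6, 8 and 10. Clinical chemistry and hematology were also measured. Analysis by ANOVA.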

The test system of series [2] is Mus musculus. The series is described as follows: Antidiabetic activity in diet-induced obesity C57BL/6 mouse model assessed as reduction of plasma insulin level at 100 mg/kg, po daily once after 10 weeks.
For series [3], the system named is Salmonella typhimurium. Kind of series: Mutagenic activity in Salmonella Typhimurium TA100 in presence of S9 activation. The conditions noted are these: salmonella enterica subsp. enterica serovar typhimurium. The format is toxicity, organism-based.
In series [4] the target is T1, Muscarinic acetylcholine receptor M1 (Homo sapiens, UniProt P11229).
T1 sequence (P11229 whole entry): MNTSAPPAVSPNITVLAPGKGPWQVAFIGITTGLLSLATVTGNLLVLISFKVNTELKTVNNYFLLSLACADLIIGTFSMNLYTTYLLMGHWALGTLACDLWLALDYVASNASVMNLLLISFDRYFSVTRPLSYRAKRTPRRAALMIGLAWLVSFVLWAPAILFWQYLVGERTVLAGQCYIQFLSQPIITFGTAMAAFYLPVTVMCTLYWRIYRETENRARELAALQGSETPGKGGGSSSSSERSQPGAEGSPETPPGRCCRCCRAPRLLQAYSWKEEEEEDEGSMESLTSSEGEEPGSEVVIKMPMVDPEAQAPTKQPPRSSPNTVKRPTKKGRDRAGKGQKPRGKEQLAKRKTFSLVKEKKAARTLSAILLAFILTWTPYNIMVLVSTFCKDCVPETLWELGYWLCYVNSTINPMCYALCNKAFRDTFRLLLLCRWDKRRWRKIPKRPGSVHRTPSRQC
Kind of series: Inhibition of muscarinic M1 receptor.

A further series relates to Rattus norvegicus. Kind of series: Antidiabetic activity in genetic Zucker fa/fa rat model assessed as increase in glucose infusion rate at 100 mg/kg, po daily once after 4 weeks by hyperinsulinemic-euglycemic clamp. The format is functional. In short, it runs like this: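 Zucker fa/fa rats, cannulated 5 days beforehand and fasted 8 h, underwent the clamp after 4 weeks of dosing. [3-3H]glucose tracer was primed and infused, then insulin 25 (mU/kg)/min was started. Variable 50% dextrose held blood glucose at 100 mg/dL over 120 min, with tracer specific activity sampled at 110 and 120 min.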

Series [5] is described as follows: Inhibition of CYP1A at 25 uM. The format is ADME. A digest of the protocol:
(§2)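 Inhibition of CYP isozymes was tested up to a highest concentration of 25 µM.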

Series [6] is described as follows: Terminal half life in Sprague-Dawley rat at 100 mg/kg, po or 10 mg/kg, iv. The format is ADME, organism-based. The note with it: in vivo, read-out: beta t1/2 (converted). A digest of the protocol:
(§3)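 Male Sprague-Dawley rats (250 g, 3 per dose group) received 100 mg/kg by oral gavage in 2% HPMC + 0.2% DOSS, or 10 mg/kg iv by tail vein in 10% ethanol/40% PEG/50% H2O. Blood was drawn at 0.033-24 h postdose for drug levels.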

A short description of series [7]: Oral bioavailability in Sprague-Dawley rat at 100 mg/kg. The format is ADME, organism-based. The conditions noted are these: in vivo. A digest of the protocol:
as §3

Series [8] concerns Mus musculus. Kind of series: Antidiabetic activity in diet-induced obesity C57BL/6 mouse model assessed as reduction of fed blood glucose level at 100 mg/kg, po daily once relative to control.
The target of a further series is Cytochrome P450 2D6 (Homo sapiens, UniProt P10635). The series is described as follows: Inhibition of CYP2D6 at 25 uM. The format is ADME. A digest of the protocol: as §2
For series [9], the system named is Mus musculus. The series is described as follows: Antidiabetic activity in ob/ob mouse model assessed as reduction of fasting blood glucose level at 100 mg/kg, po daily once after 1 week relative to control. The format is functional, organism-based. On the set-up: dose 100 mg/kg. A digest of the protocol: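 ob/ob mice received at 6 weeks of age were kept on a 60%-fat diet from at least 1 week before the study. They were sorted by body weight and glucose, then gavaged once daily with 100 mg/kg or vehicle (2% HPMC + 0.2% DOSS). Fasting blood glucose was measured. Analysis by one-way ANOVA with Dunnett's test.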

For series [10], the system named is Mus musculus. Kind of series: Toxicity in diet-induced obesity C57BL/6 mouse model assessed as red blood count at 100 mg/kg, po daily once for 10 weeks. Set-up: dose 100 mg/kg, route oral. The conditions noted are these: in vivo, 1680 h. The format is organism-based. A digest of the protocol:
as §1

The test system of series [11] is Mus musculus. The series is described as follows: Liver toxicity in diet-induced obesity C57BL/6 mouse model at 100 mg/kg, po daily once after 10 weeks. The format is organism-based. On the set-up: dose 100 mg/kg, route oral. The note with it: in vivo, 1680 h. In short, it runs like this: as §1
Series [12] in a line: Cmax in Sprague-Dawley rat at 100 mg/kg, po or 10 mg/kg, iv. The note with it: in vivo. The format is ADME, organism-based. In short, it runs like this: as §3
The subject of series [13] is Salmonella typhimurium. The series is described as follows: Mutagenic activity in Salmonella Typhimurium TA100 in absence of S9 activation. The format is toxicity, organism-based. The conditions noted are these: salmonella enterica subsp. enterica serovar typhimurium.
For series [14], the system named is Mus musculus. Kind of series: Antidiabetic activity in C57BL/6 mouse assessed as overt sign of hypoglycemia at 100 mg/kg, po daily once after 10 weeks. The format is functional, organism-based. Set-up: dose 100 mg/kg. A digest of the protocol:
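Lean chow-fed mice were dosed 100 mg/kg po daily in 2% HPMC + 0.2% DOSS for 10 weeks and watched for overt hypoglycemia.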

The test system of series [15] is Mus musculus. Kind of series: Toxicity in diet-induced obesity C57BL/6 mouse model assessed as hematocrit at 100 mg/kg, po daily once for 10 weeks. The format is organism-based. On the set-up: dose 100 mg/kg, route oral. The note with it: in vivo, 1680 h. In short, it runs like this: as §1

The structures appear in SMILES notation. Activity calls are given as the source filed them. The rule behind the calls is not given here.

What is called IC50 is the concentration that gives 50% inhibition. A lower IC50 goes with inhibition by little substance. A word on the bioavailability: it is the share of a dose that reaches the circulation, judged against a reference dose that is usually intravenous. Read a low bioavailability as poor availability. By Cmax is commonly meant the maximum level reached in the sampled fluid or tissue.

Cytochrome P450 2D6, sequence (P10635 whole entry): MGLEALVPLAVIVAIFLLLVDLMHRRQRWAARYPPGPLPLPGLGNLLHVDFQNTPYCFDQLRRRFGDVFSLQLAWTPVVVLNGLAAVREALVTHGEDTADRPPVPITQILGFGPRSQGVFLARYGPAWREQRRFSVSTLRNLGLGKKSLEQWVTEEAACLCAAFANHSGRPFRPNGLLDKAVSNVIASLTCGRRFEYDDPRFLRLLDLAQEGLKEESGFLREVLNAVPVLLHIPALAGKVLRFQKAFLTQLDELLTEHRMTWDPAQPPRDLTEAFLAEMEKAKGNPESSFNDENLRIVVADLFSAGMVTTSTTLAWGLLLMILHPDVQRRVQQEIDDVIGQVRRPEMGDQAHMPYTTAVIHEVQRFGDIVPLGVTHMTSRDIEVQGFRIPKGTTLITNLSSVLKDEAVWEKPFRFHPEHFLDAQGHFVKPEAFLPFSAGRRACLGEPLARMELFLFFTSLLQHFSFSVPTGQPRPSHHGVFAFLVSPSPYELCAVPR

For the compound `O=C(Nc1ccccc1-c1cn2c(CN3CCNCC3)csc2n1)c1cnc2ccccc2n1`, the Activity result in the series on Mus musculus [1] is listed as “Active”; with Salmonella typhimurium [3], “Non-toxic”; in the series on Rattus norvegicus it was 35%; in series [5], “Not Active”; on Cytochrome P450 2D6, “Not Active”; in the series with Mus musculus [10] it was “Active”. Besides, the figures for the Activity entry in the series on Mus musculus [11], in the series on Salmonella typhimurium [13] and in the series with Mus musculus [15] were “Non-toxic”, “Non-toxic” and “Active”, respectively. Moreover, the result with Mus musculus [2], in the series with Mus musculus [8] and in the series with Mus musculus [9] was Active. The same compound returned an IC50 in series [4] of 8.02 µM. In [6], the half-life was 8.4 h. In series [7], this compound showed a bioavailability of 25%. This compound had a Cmax in [12] of 320 nM. Besides, in the series with Mus musculus [14], the result was inactive.

The record behind these values is ChEMBL document CHEMBL1140923, “Discovery of imidazo[1,2-b]thiazole derivatives as novel SIRT1 activators” (J Med Chem, 2009).
